Measured values gathered from unrelated publications.
Each line is one published result; the experiments were not run side by side.
Cell line: Vero
Read-out: cell growth or viability

Structure (SMILES) | test | setting | IC50
Cc1cc(=O)[nH]n1C(=O)c1ccc(-n2c(C)ccc2C)cc1 | MTT | 72 h | 202 µM
Nc1ccc(-c2nc3ccccn3c2NC2CCCCC2)cc1 | MTT | 48 h | 90 µM
Cc1ccc(C)n1-c1ccc(-c2nnc(S)s2)cc1 | MTT | 72 h | 221 µM
Nc1nc(N)c(CNCCc2cccc(Cl)c2)c(C2CCCCC2)n1 | SRB | – | 23 µM
CC(C)(C)Nc1c(-c2ccc(N)cc2)nc2cnccn12 | MTT | 48 h | 76 µM
COc1ccccc1CCNCc1c(N)nc(N)nc1-c1ccccc1 | SRB | – | > 100 µM
Cc1ccc(C)n1-c1ccc(-c2nnco2)cc1 | MTT | 72 h | 216 µM
O=[N+]([O-])c1ccc(-c2csc(Nc3ccc4c(O)ncnc4c3)n2)cc1 | MTT | – | > 50 µM
O=[N+]([O-])c1ccc(-c2nc3ccccn3c2NC2CCCCC2)cc1 | MTT | 48 h | 85 µM
COc1ccc(CCNCc2c(N)nc(N)nc2-c2ccccc2)cc1 | SRB | – | > 100 µM
C#Cc1cccc(Nc2ncnc3cc(OCCOC)c(OCCOC)cc23)c1 | MTT | – | > 30 µM
CO[C@H]1/C=C/O[C@@]2(C)Oc3c(C)c(O)c4c(O)c(c(/C=N/N5CCN(C)CC5)c(O)c4c3C2=O)NC(=O)/C(C)=C\C=C\[C@H](C)[C@H](O)[C@@H](C)[C@@H](O)[C@@H](C)[C@H](OC(C)=O)[C@@H]1C | MTT | 48 h | > 1000 µg/mL
COc1ccc(CCNCc2c(N)nc(N)nc2C2CCCCC2)cc1 | SRB | – | 21 µM
NC1=C(Cl)C(=O)c2c(C(O)CO)c[nH]c2C1=O (stereo not drawn) | MTT | 72 h | > 19.5 µM
Nc1ccc(-c2csc(Nc3ccc4c(O)ncnc4c3)n2)cc1 | MTT | – | > 50 µM
Nc1ccc(-c2nc3ccccn3c2N)cc1 | MTT | 48 h | 88 µM
Cc1[nH]c(=O)c(CNC(=O)c2ccc(C(F)(F)F)o2)c2c1CCCC2 | MTT | 72 h | > 50 µg/mL

Structure (SMILES) | test | setting | IC50
Oc1ncnc2cc(Nc3nc(-c4ccc(Cl)cc4)cs3)ccc12 | MTT | – | > 50 µM
Nc1nc(N)c(CNCCc2ccc(Cl)c(Cl)c2)c(C2CCCCC2)n1 | SRB | – | 21 µM
Cc1ccc(C)n1-c1ccc(C(=O)NNC=O)cc1 | MTT | 72 h | 211 µM
CN(C)c1ccc(-c2nc3cnccn3c2N)cc1 | MTT | 48 h | 91 µM
NC1=NN(c2ccc([N+](=O)[O-])cc2[N+](=O)[O-])C(=O)C1=NNc1ccc(N=Nc2ccccc2)cc1 | – | – | 45.1 µM
Nc1ccccc1-c1nc2cnccn2c1N | MTT | 48 h | 78 µM
Oc1ncnc2cc(Nc3nc(-c4ccc(F)cc4)cs3)ccc12 | MTT | – | > 50 µM
COc1cccc2c1C(=O)c1c(O)c3c(c(O)c1C2=O)C[C@@](O)(C(=O)CO)C[C@@H]3O[C@H]1C[C@H](N)[C@H](O)[C@H](C)O1 | SRB | – | 0.68 µM
Nc1nc(N)c(CNCCc2ccc(Cl)cc2Cl)c(C2CCCCC2)n1 | SRB | – | 16 µM
COc1cc(OC)cc(-c2ccc(C(=O)NCc3c4c(c(C)[nH]c3=O)CCCC4)cc2)c1 | MTT | 72 h | > 50 µg/mL
COc1ccccc1CCNCc1c(N)nc(N)nc1C1CCCCC1 | SRB | – | 21 µM
Cc1ccc(-c2csc(Nc3ccc4c(O)ncnc4c3)n2)cc1 | MTT | – | > 50 µM
CC(C)(C)Nc1c(-c2ccccc2[N+](=O)[O-])nc2cnccn12 | MTT | 48 h | > 100 µM
N#Cc1nn(-c2ccc(N=Nc3ccccc3)cc2)c(=S)n(-c2ccccc2)c1=O | – | – | 42.3 µM
Nc1c(-c2ccc([N+](=O)[O-])cc2)nc2cnccn12 | MTT | 48 h | 80 µM
Nc1nc(N)c(CNCCc2ccc(F)cc2)c(C2CCCCC2)n1 | SRB | – | 22 µM
